Key:
[1] = Growth inhibition of human LCLC-103H cells at 20 uM after 96 hrs by crystal violet staining; assay type: functional; settings: read-out: GI
How it was run: (§1)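 This was a single-concentration screen. Actively dividing cells had 96 h continuous exposure to compound diluted 1000-fold from a DMSO solution into medium. Cells were fixed with glutaraldehyde and stained with crystal violet. Bound dye was redissolved in 70% ethanol and read at OD 570 nm. Growth inhibition was expressed against untreated controls.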

[2] = Cytotoxicity against human LCLC-103H cells after 96 hrs by crystal violet staining; assay type: functional, cell-based
How it was run: (§2)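 Compounds were held as 20 mM DMSO stocks at -20 °C and serially diluted in DMSO to working solutions of 20, 10, 5.0, 2.50, 1.25 and […]. Five of these were diluted 1000-fold into medium, with DMSO-only controls. Dividing cells had 96 h continuous exposure, then glutaraldehyde fixation and crystal violet staining. Dye was redissolved in 70% ethanol and read at OD 570 nm. IC50 came from linear regression of log dose–response curves.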

5637 [3] = assay: Cytotoxicity against human 5637 cells after 96 hrs by crystal violet staining; assay type: functional, cell-based; settings: Homo sapiens, 5637, 96 h; how it was run: as §2
A-427 [4] = assay: Cytotoxicity against human A427 cells after 96 hrs by crystal violet staining; assay type: functional, cell-based; settings: A-427, 96 h; how it was run: as §2
DAN-G [5] = assay: Cytotoxicity against human DAN-G cells after 96 hrs by crystal violet staining; assay type: functional, cell-based; how it was run: as §2
RT-4 [6] = assay: Cytotoxicity against human RT4 cells after 96 hrs by crystal violet staining; assay type: functional, cell-based; settings: RT-4, 96 h; how it was run: as §2
MCF7 [7] = assay: Cytotoxicity against human MCF7 cells after 96 hrs by crystal violet staining; assay type: functional, cell-based; settings: MCF7, 96 h; how it was run: as §2
DAN-G [8] = assay: Growth inhibition of human DAN-G cells at 20 uM after 96 hrs by crystal violet staining; assay type: functional; settings: read-out: GI; how it was run: as §1
MCF7 [9] = assay: Growth inhibition of human MCF7 cells at 20 uM after 96 hrs by crystal violet staining; assay type: functional; settings: MCF7, 96 h, read-out: GI; how it was run: as §1
5637 [10] = assay: Growth inhibition of human 5637 cells at 20 uM after 96 hrs by crystal violet staining; assay type: functional; settings: Homo sapiens, 5637, 96 h; read-out: GI; how it was run: as §1
RT-4 [11] = assay: Growth inhibition of human RT4 cells at 20 uM after 96 hrs by crystal violet staining; assay type: functional; settings: RT-4, 96 h, read-out: GI; how it was run: as §1
A-427 [12] = assay: Growth inhibition of human A427 cells at 20 uM after 96 hrs by crystal violet staining; assay type: functional; settings: A-427, 96 h, read-out: GI; how it was run: as §1

Compound	inhibition of growth at 20 µM [1]	IC50 [2]	IC50 5637 [3]	IC50 (A-427 [4])	IC50 (DAN-G [5])	IC50 (RT-4 [6])	IC50 (MCF7 [7])	inhibition of growth at 20 µM (DAN-G [8])	inhibition of growth at 20 µM (MCF7 [9])	inhibition of growth at 20 µM 5637 [10]	inhibition of growth at 20 µM (RT-4 [11])	inhibition of growth at 20 µM (A-427 [12])
C=CCn1c(-c2ccccc2)c(-c2ccccc2)c2c(N)cc(N(C)C)nc21	< 50%	> 20 µM	16.9 µM	3.93 µM	> 20 µM	12.1 µM	9.04 µM	< 50%	–	–	–	–
Cc1c(-c2ccccc2)sc2nc(N(C)C)cc(N)c12	< 50%	> 20 µM	17.7 µM	15.3 µM	16.4 µM	6.19 µM	13.6 µM	–	–	–	–	–
CN(C)c1cc(N)c2c(-c3ccccc3)c(-c3ccccc3)n(Cc3ccccc3)c2n1	< 50%	> 20 µM	> 20 µM	–	> 20 µM	> 20 µM	> 20 µM	< 50%	< 50%	< 50%	< 50%	–
Cc1oc2nc(N3CCCC3)cc(N)c2c1C	< 50%	> 20 µM	> 20 µM	> 20 µM	> 20 µM	> 20 µM	> 20 µM	< 50%	< 50%	< 50%	< 50%	< 50%
Nc1cc(N2CCCC2)nc2sc(-c3ccccc3)c(-c3ccccc3)c12	–	9.79 µM	8.18 µM	8.76 µM	8.17 µM	> 20 µM	13.7 µM	–	–	–	< 50%	–
CN(C)c1cc(N)c2c3c(n(Cc4ccccc4)c2n1)CCCC3	< 50%	> 20 µM	–	–	> 20 µM	–	–	< 50%	–	–	–	–
Cc1nc2nc(N(C)C)cc(N)c2cc1-c1ccccc1	< 50%	> 20 µM	> 20 µM	–	> 20 µM	> 20 µM	> 20 µM	< 50%	< 50%	< 50%	< 50%	–
CCOC(OCC)n1c2ccccc2c2c(N)cc(N(C)C)nc21	< 50%	> 20 µM	> 20 µM	> 20 µM	> 20 µM	> 20 µM	> 20 µM	< 50%	< 50%	< 50%	< 50%	< 50%
CN(C)c1cc(N)c2c(-c3ccccc3)c(-c3ccccc3)sc2n1	–	10.6 µM	10.1 µM	11.2 µM	15.2 µM	> 20 µM	16.2 µM	–	–	–	< 50%	–
CN(C)c1cc(N)c2c(n1)[nH]c1ccccc12	< 50%	> 20 µM	> 20 µM	> 20 µM	> 20 µM	> 20 µM	> 20 µM	< 50%	< 50%	< 50%	< 50%	< 50%
Cc1oc2nc(N(C)C)cc(N)c2c1C	< 50%	> 20 µM	> 20 µM	> 20 µM	> 20 µM	> 20 µM	> 20 µM	< 50%	< 50%	< 50%	< 50%	< 50%
CN(C)c1cc(N)c2ccc3ccccc3c2n1	–	8.93 µM	10 µM	8.22 µM	10.2 µM	7.82 µM	6.2 µM	–	–	–	–	–
CN(C)c1cc(N)c2c3ccccc3n(C)c2n1	< 50%	> 20 µM	> 20 µM	> 20 µM	> 20 µM	> 20 µM	> 20 µM	< 50%	< 50%	< 50%	< 50%	< 50%
COc1ccc(Cn2c3nc(N(C)C)cc(N)c3c3ccc4ccccc4c32)cc1	< 50%	> 20 µM	> 20 µM	> 20 µM	> 20 µM	> 20 µM	> 20 µM	< 50%	< 50%	< 50%	< 50%	< 50%
CN(C)c1cc(N)c2c(-c3ccccc3)c(-c3ccccc3)oc2n1	< 50%	> 20 µM	14.9 µM	14.6 µM	> 20 µM	> 20 µM	18.8 µM	< 50%	–	–	< 50%	–
CN(C)c1cc(N)c2c(n1)[nH]c1c3ccccc3ccc12	–	9.67 µM	7.9 µM	6.58 µM	9.84 µM	6.56 µM	7.52 µM	–	–	–	–	–
Cc1c(C)n(Cc2ccccc2)c2nc(N(C)C)cc(N)c12	< 50%	> 20 µM	11.8 µM	12.5 µM	> 20 µM	19.6 µM	13.1 µM	< 50%	–	–	–	–
Nc1cc(N2CCCC2)nc2oc(-c3ccccc3)c(-c3ccccc3)c12	< 50%	> 20 µM	18.4 µM	13.8 µM	> 20 µM	17.7 µM	14.7 µM	< 50%	–	–	–	–
COc1ccc(Cn2c3ccccc3c3c(N)cc(N(C)C)nc32)cc1	< 50%	> 20 µM	> 20 µM	> 20 µM	> 20 µM	–	> 20 µM	< 50%	< 50%	< 50%	–	< 50%
CN(C)c1cc(N)c2c3ccc4ccccc4c3n(C)c2n1	< 50%	> 20 µM	> 20 µM	14.3 µM	> 20 µM	12.9 µM	21.3 µM	< 50%	–	< 50%	–	–
CN(C)c1cc(N)c2cc(-c3ccccc3)c(-c3ccccc3)nc2n1	–	13.7 µM	8.03 µM	7.93 µM	11.6 µM	14.4 µM	7.79 µM	–	–	–	–	–
Cc1c2ccncc2c(C)c2c1[nH]c1ccccc12 [ELLIPTECINE]	–	0.8 µM	0.89 µM	0.89 µM	–	1.21 µM	0.43 µM	–	–	–	–	–
Nc1cc(N2CCCC2)nc2nc(-c3ccccc3)c(-c3ccccc3)cc12	–	12.5 µM	2.75 µM	4.33 µM	6.34 µM	12 µM	4.08 µM	–	–	–	–	–
Cc1cc2c(N)cc(N(C)C)nc2nc1-c1ccccc1	< 50%	> 20 µM	8.82 µM	11.8 µM	18.1 µM	5 µM	11.7 µM	–	–	–	–	–
CN(C)c1cc(N)c2c3c(sc2n1)CCCC3	< 50%	> 20 µM	> 20 µM	> 20 µM	> 20 µM	> 20 µM	> 20 µM	< 50%	< 50%	< 50%	< 50%	< 50%

From ChEMBL document CHEMBL1152956, “Synthesis and cytotoxic activity of 5,6-heteroaromatically annulated pyridine-2,4-diamines” (Bioorg Med Chem, 2009)
